# In article PMC3076219 (European journal of immunology, 2009):
# Assays:
# P2X7 = P2X7 receptor blockers; monocytes; ref [14]; cited from earlier work
# monocytes [1] = assay: Calcium mobilization in monocytes; assay type: cell-based, human; settings: ATP or WKYMVm first, then LL-37; Fig. 7D
# Procedure, shortened: (§1)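 Peripheral blood monocytes (kit-isolated from PBMC, CD14-checked) or THP-1 cells at 10^7/mL were loaded with 5 µM Indo-1-AM for 7 min at 37 °C, then held 10 min at RT and washed in cold PBS. Cells were run at 2×10^6/mL in KRP (PBS, 1.5 mM CaCl2, 1.5 mM MgSO4). After baseline they got a first stimulus, then a second. Flow cytometry used 351 nm excitation and the 405:485 nm ratio, gating live cells. Three independent experiments.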
# THP-1 cells = assay: Calcium mobilization in THP-1 cells; assay type: cell-based; settings: THP-1; Fig. 7C
# Procedure, shortened: as §1
# monocytes [2] = assay: Migration of monocytes, 24-well Transwell; assay type: cell-based, human; settings: LL-37 5 µM, CXCL1 50 nM, WKYMVm 5 µM, ATP 50 µM, BzATP 50 µM; 90 min, 37°C; Fig. 7F
# Procedure, shortened: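 CFSE-labelled monocytes or THP-1 cells (5 µM, 5 min RT) at 2×10^6/mL in phenol-red-free RPMI 1640 with 1% FBS went in the Transwell upper chamber (3-µm pores). Stimuli in the lower chamber included CXCL1 50 nM, WKYMVm 5 µM and ATP/BzATP 50 µM. Cells were used with or without 20 min preincubation with 10 µM CXCR2 antagonist. Incubation at 37 °C lasted 90 min for monocytes and 2 h for THP-1. Lower-well cells were read at 495 nm against a standard curve, in quadruplicate.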
# CXCR2 [3] = assay: CXCR2 surface expression on monocytes; assay type: cell-based, human; settings: Supporting information Fig. 2
# CXCR2 [4] = assay: CXCR2 surface expression on neutrophils, flow cytometry; assay type: cell-based, human; settings: 3h; for CXCR2 surface expression, chemokine treated: 1 nM, 5 nM, 10 nM (50 nM), Fig. 2E-G
# neutrophils [5] = assay: Calcium mobilization of neutrophils; assay type: cell-based, human; settings: ATP 5 µM; for [Ca2+]i time of decline to baseline: fMLF 100 nM, CXCL8 10 nM, Fig. 3A
# neutrophils [6] = assay: Cross-desensitization of calcium mobilization of neutrophils; assay type: cell-based, human; settings: for cross-desensitization of response to fMLF by LL-37, CXCL7, CXCL1: data not shown
# CXCR1 [7] = assay: CXCR1 surface expression on neutrophils, flow cytometry; assay type: cell-based, human; settings: 3h; for CXCR1 surface expression, chemokine treated: 1 nM, 5 nM, 10 nM (50 nM), Fig. 2E-G; for CXCR1 down-regulation at higher dose: 50 nM
# Procedure, shortened: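 Human blood neutrophils were isolated by dextran sedimentation and Ficoll (>95% CD16+) and held at 5×10^6/mL in RPMI 1640 with 1% FBS. They were treated 3h with a dose series (test peptide 1–10 µM; chemokines 1, 5, 10, 50 nM) or with 5 µM for 0.5–3h. Cells were blocked in 10% human serum and stained with anti-CXCR1-APC/anti-CXCR2-FITC or anti-P2X7-FITC, plus anti-CD16. Read-out was flow cytometry GMFI.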
# CXCR2 [8] = settings: ref [33], [34]; cited from earlier work
# CXCR1 [9] = settings: ref [33], [34]; cited from earlier work
# CXCR1 [10] = assay: Confocal analysis of CXCR1 internalization in neutrophils; assay type: cell-based, human; settings: 37°C
# Procedure, shortened: (§2)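 Neutrophils came from citrated donor blood by dextran sedimentation and Ficoll gradient. […] Cells were fixed in 2% paraformaldehyde, permeabilised with saponin and blocked with human serum. Anti-CXCR1 or anti-CXCR2 mAb (4°C), then Alexa 488 anti-mouse IgG, DAPI mount, confocal imaging; three independent experiments.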
# CXCR2 [11] = assay: Calcium mobilization in HEK293/CXCR2 cells; assay type: cell-based, human; settings: Indo-1; Fig. 7A-B
# Procedure, shortened: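 They were washed in cold PBS, pelleted at 200 × g for 10 min at 4 °C, and resuspended in PBS with Ca/Mg. […] [Ca2+]i was read as the 405:485 nm ratio by flow cytometry, gating on living cells.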
# CXCR1 [12] = assay: Calcium mobilization in HEK293/CXCR1 cells; assay type: cell-based, human; settings: Indo-1; Fig. 7A-B
# Procedure, shortened: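 CXCR1-transfected HEK293 cells were loaded with 5 µM Indo-1-AM in 5 µM pluronic F-127/PBS for 30 min at RT. They were washed in cold PBS, spun at 200 × g for 10 min at 4 °C and suspended in PBS with calcium and magnesium. Stimulation followed baseline recording. Flow cytometric [Ca2+]i was read as the 405:485 nm emission ratio with 351 nm excitation. Three independent experiments.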
# CXCR2 [13] = assay: Confocal analysis of CXCR2 internalization in neutrophils; assay type: cell-based, human; settings: 37°C
# Procedure, shortened: as §2
# [14] = test system: CXCR1 transfected HEK293 cells; assay: Secondary necrosis of CXCR1 transfected HEK293 cells; assay type: cell-based; settings: Supporting information Fig. 4
# [15] = test system: CXCR2 transfected HEK293 cells; assay: Secondary necrosis of CXCR2 transfected HEK293 cells; assay type: cell-based; settings: Supporting information Fig. 4
# [16] = test system: 125I-CXCL8 specific binding sites on neutrophils (CXCR1/2); assay: Competition with 125I-CXCL8 for binding to neutrophils; set-up: species or system human; settings: 1.25 nM 125I-CXCL8, 2h on ice, triplicate, dose-dependent, Fig. 5B
# [17] = ATP 30 µM, 300 µM, 3000 µM, Fig. 2C
# [18] = fMLF 50 nM, 100 nM, 200 nM, Fig. 2A
# [19] = LL-37 5 µM or CXCL8 50 nM, 1 h, Fig. 8
# [20] = CXCL7 50 nM or CXCL1 50 nM, 60 min, data not shown
molecule,measurement,setting,value
Nc1ncnc2c1ncn2[C@@H](C=O)O[C@@H](C=O)COP(=O)(O)OP(=O)(O)OP(=O)(O)O [oxATP],block of LL-37-induced release of IL-1β,P2X7,did not completely block the release of IL-1β
"Nc1ncnc2c1ncn2[C@@H]1O[C@H](COP(=O)(O)OP(=O)(O)OP(=O)(O)O)[C@@H](O)[C@H]1O [ATP, reference compound]",cross-block of LL-37 stimulated calcium mobilization in monocytes,monocytes [1],neither ATP nor WKYMVm cross-block LL-37 stimulated calcium mobilization
same,block of LL-37 induced calcium mobilization by ATP / BzATP,THP-1 cells,able to partially block
same,stimulation of migration of monocytes,monocytes [2],only LL-37 stimulated migration of monocytes
same,CXCR2 down-regulation on monocytes,CXCR2 [3],"but not ATP or BzATP, all down-regulate CXCR2"
same,CXCR2 surface expression,CXCR2 [4]; [17],no down-regulation of either CXCR1 or CXCR2
same,[Ca2+]i time of decline to baseline,neutrophils [5],≤ 200 s
same,calcium flux response in the absence of extracellular Ca2+,"neutrophils [5]; PBS without calcium and magnesium, LL-37 5 µM, WKYMVm 5 µM, Fig. 3C",only the WKYMVm peptide is capable of generating a calcium flux response
same,cross-desensitization of LL-37 response by ATP,"neutrophils [6]; ATP first, then LL-37, Supporting information Fig. 3A-B",unable to block calcium mobilization stimulated by LL-37 in neutrophils
same,CXCR1 surface expression,CXCR1 [7]; [17],no down-regulation of either CXCR1 or CXCR2
CXCL2: CXC chemokine,affinity for CXCR2,CXCR2 [8],high affinity
CXCL5: CXC chemokine,affinity for CXCR2,CXCR2 [8],high affinity
Nc1ncnc2c1ncn2[C@@H]1O[C@H](COP(=O)(O)OP(=O)(O)OP(=O)(O)O)[C@@H](OC(=O)c2ccc(C(=O)c3ccccc3)cc2)[C@H]1O [BzATP],block of LL-37 induced calcium mobilization by ATP / BzATP,THP-1 cells,not BzATP was able to partially block
same,stimulation of migration of monocytes,monocytes [2],only LL-37 stimulated migration of monocytes
same,CXCR2 down-regulation on monocytes,CXCR2 [3],"but not ATP or BzATP, all down-regulate CXCR2"
CXCL3: CXC chemokine,affinity for CXCR2,CXCR2 [8],high affinity
CXCL6: CXC chemokine,affinity for CXCR1,CXCR1 [9],high affinity
same,affinity for CXCR2,CXCR2 [8],high affinity
fMLF [reference compound],CXCR2 surface expression,CXCR2 [4]; [18],caused down-regulation of both CXCR2 and CXCR1 expression with similar kinetics
same,[Ca2+]i time of decline to baseline,neutrophils [5],≤ 200 s
same,CXCR1 surface expression,CXCR1 [7]; [18],caused down-regulation of both CXCR2 and CXCR1 expression with similar kinetics
CXCL8: recombinant human chemokine that binds both CXCR1/2,CXCR1 translocation (internalization),CXCR1 [10]; [19],translocation of both CXCR1 and CXCR2 to the cytoplasm
same,CXCR2 down-regulation on monocytes,CXCR2 [3],down-regulate CXCR2
same,"CXCR2 surface expression, chemokine treated",CXCR2 [4],significantly down-regulated both CXCR1 and CXCR2
same,[Ca2+]i time of decline to baseline,neutrophils [5],less than 100 s
same,cross-desensitization of response to CXCL1,"neutrophils [6]; CXCL8 10 nM first, CXCL1 10 nM 160 s later, Fig. 4C",completely blocked
same,cross-desensitization of response to CXCL7,"neutrophils [6]; CXCL8 10 nM first, CXCL7 10 nM 160 s later, Fig. 4B",completely blocked
same,cross-desensitization of response to LL-37,"neutrophils [6]; CXCL8 10 nM first, LL-37 5 µM 160 s later, Fig. 4A",completely blocked
same,cross-desensitization of response to fMLF,"neutrophils [6]; CXCL8 10 nM first, fMLF 100 nM 160 s later, Fig. 4D",failed to cross-sensitize fMLF stimulation
same,"CXCR1 surface expression, chemokine treated",CXCR1 [7],significantly down-regulated both CXCR1 and CXCR2
same,calcium mobilization in CXCR2 transfected HEK293 cells,CXCR2 [11],weak but similar patterns of calcium mobilization
same,affinity for CXCR1,CXCR1 [9],high affinity
same,calcium mobilization in CXCR1 transfected HEK293 cells,CXCR1 [12],gave a response
same,affinity for CXCR2,CXCR2 [8],high affinity
same,CXCR2 translocation (internalization),CXCR2 [13]; [19],translocation of both CXCR1 and CXCR2 to the cytoplasm
CN([C@@H](Cc1ccc(OS(=O)(=O)c2cccc3cnccc23)cc1)C(=O)N1CCN(c2ccccc2)CC1)S(=O)(=O)c1cccc2cnccc12 [KN62],block of LL-37-induced release of IL-1β,P2X7,did not completely block the release of IL-1β
"CXCL1: recombinant human chemokine, predominantly CXCR2 specific",CXCR1 translocation (internalization),CXCR1 [10]; [20],caused only CXCR2 receptor translocation to the cytoplasm
same,stimulation of migration of monocytes,monocytes [2],only LL-37 stimulated migration of monocytes
same,"generation of secondary necrotic cells, HEK293/CXCR1",[14],not with CXCL1
same,CXCR2 down-regulation on monocytes,CXCR2 [3],down-regulate CXCR2
same,"CXCR2 surface expression, chemokine treated",CXCR2 [4],down-regulated CXCR2 but not CXCR1 in a limited dose-dependent manner
same,"generation of secondary necrotic cells, HEK293/CXCR2",[15],not with CXCL1
same,"cross-desensitization of response to fMLF by LL-37, CXCL7, CXCL1",neutrophils [6],do not cross-sensitize fMLF stimulation
same,CXCR1 down-regulation at higher dose,CXCR1 [7],down-regulate CXCR1 at higher doses
same,"CXCR1 surface expression, chemokine treated",CXCR1 [7],down-regulated CXCR2 but not CXCR1
same,maximum competition of 125I-CXCL8 binding,[16]; 2×10^6 cells,around 50%
same,displacement of 125I-CXCL8,[16],partly displace
same,calcium mobilization in CXCR2 transfected HEK293 cells,CXCR2 [11],weak but similar patterns of calcium mobilization
same,calcium mobilization in CXCR1 transfected HEK293 cells,CXCR1 [12],only CXCL8 gave a response
same,affinity for CXCR2,CXCR2 [8],high affinity
same,CXCR2 translocation (internalization),CXCR2 [13]; [20],caused only CXCR2 receptor translocation to the cytoplasm
"CXCL7: recombinant human chemokine, rather CXCR2 specific (protein, UniProt P02775 59-128, looked up, Neutrophil-activating peptide 2) Neutrophil-activating peptide …: AELRCMCIKTTSGIHPKNIQSLEVIGKGTHCNQVEVIATLKDGRKICLDPDAPRIKKIVQKKLAGDESAD",CXCR1 translocation (internalization),CXCR1 [10]; [20],caused only CXCR2 receptor translocation to the cytoplasm
same,"cross-desensitization of response to fMLF by LL-37, CXCL7, CXCL1",neutrophils [6],do not cross-sensitize fMLF stimulation
same,CXCR1 down-regulation at higher dose,CXCR1 [7],down-regulate CXCR1 at higher doses
same,"CXCR1 surface expression, chemokine treated",CXCR1 [7],less discriminatory towards CXCR2 compared to LL-37
same,affinity for CXCR2,CXCR2 [8],high affinity
same,CXCR2 translocation (internalization),CXCR2 [13]; [20],caused only CXCR2 receptor translocation to the cytoplasm
